Results on five compounds are retold here after ChEMBL document CHEMBL1133118 (J Med Chem, 2000).

The structures appear in SMILES notation. pIC50, pKi: −log10 of the molar value. Bounds are passed on as bounds.

In test [1] the target is T1, Adenosine receptor A2b (Homo sapiens, UniProt P29275).
T1 sequence (P29275 whole entry): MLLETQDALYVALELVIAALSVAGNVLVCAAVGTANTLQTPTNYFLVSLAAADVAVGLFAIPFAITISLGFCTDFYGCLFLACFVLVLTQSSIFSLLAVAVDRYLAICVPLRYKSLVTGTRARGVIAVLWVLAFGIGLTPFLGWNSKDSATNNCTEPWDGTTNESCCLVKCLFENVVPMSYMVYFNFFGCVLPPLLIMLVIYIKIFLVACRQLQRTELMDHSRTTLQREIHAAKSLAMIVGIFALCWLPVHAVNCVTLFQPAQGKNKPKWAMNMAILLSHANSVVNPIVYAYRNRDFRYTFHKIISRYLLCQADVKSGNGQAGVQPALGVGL
The experiment in a line: Displacement of [3H]DPCPX from Adenosine A2b receptor expressed in CHO cells; range 45-64. The test is classed as cell-based. Particulars: in the assay text read “HEK-293 cells” for “CHO cells”. Put shortly:
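Human recombinant A2B receptor was expressed in HEK-293 cell membranes (20 μg protein). Incubated with 40 nM [3H]DPCPX in 50 mM Tris HCl, 10 mM MgCl2, 1 mM EDTA, 0.1 mM benzamidine, pH 7.4, with 2 IU/mL adenosine deaminase, at least 6–8 test concentrations, 60 min, 25 °C. Nonspecific binding was taken with 100 μM NECA; n=3-6.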
(In general: Loss of bound radioactivity is the signal in a displacement assay; it reports binding, not function.)

Test [2] concerns the target T2, Adenosine receptor A3 (Homo sapiens, UniProt P0DMS8).
T2 sequence (P0DMS8 whole entry): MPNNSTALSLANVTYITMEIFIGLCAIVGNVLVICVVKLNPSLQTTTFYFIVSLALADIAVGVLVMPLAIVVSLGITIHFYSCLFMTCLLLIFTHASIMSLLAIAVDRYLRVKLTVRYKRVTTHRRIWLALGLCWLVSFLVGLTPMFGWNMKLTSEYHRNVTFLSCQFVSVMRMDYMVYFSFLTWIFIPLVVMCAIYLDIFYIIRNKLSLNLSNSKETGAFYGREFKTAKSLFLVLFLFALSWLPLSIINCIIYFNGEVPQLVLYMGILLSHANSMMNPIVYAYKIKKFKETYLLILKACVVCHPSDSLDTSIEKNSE
The test is described as follows: Displacement of [3H]MRE3008-F20 from human adenosine A3 receptor expressed in CHO cells; range 23-40. The test is classed as cell-based.

The target in test [3] is T3, Adenosine receptor A2a (Homo sapiens, UniProt P29274). The experiment in a line: Displacement of [3H]-SCH- 58261 from human adenosine A2A receptor expressed in CHO cells; range 47-78. The test is classed as cell-based. Put shortly:
(§1)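 Membranes from CHO cells stably expressing human A2A receptor, grown in DMEM/F12 without nucleosides, resuspended in 50 mM Tris HCl, 10 mM MgCl2, pH 7.4; 50 μg protein/assay. Competition with [3H]SCH 58261 at 6–8 or more compound concentrations, 60 min at 25 °C; nonspecific binding with 50 μM NECA. Filtration on GF/B filters, scintillation counting; n=3-6.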

In test [4] the target is T4, Adenosine receptor A1 (Homo sapiens, UniProt P30542).
T4 sequence (P30542 whole entry): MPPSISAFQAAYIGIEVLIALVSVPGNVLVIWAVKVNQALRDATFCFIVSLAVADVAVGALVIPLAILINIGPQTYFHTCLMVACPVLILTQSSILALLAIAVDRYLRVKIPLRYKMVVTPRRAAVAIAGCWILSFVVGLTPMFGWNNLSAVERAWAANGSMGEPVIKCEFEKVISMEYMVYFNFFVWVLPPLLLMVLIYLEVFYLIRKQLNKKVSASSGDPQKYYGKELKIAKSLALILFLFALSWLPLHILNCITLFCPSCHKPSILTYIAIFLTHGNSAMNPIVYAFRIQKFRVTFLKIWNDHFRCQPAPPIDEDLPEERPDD
The test is described as follows: Displacement of [3H]DPCPX from human adenosine A1 receptor expressed in CHO cells; range 149-204. The test is classed as cell-based.

Test [5] addresses Adenosine receptors; A1 & A3 (Homo sapiens) (UniProt P30542+P0DMS8). The experiment in a line: Ratio of binding affinity of human A1 receptor to that of human A3 receptor. It is filed as protein assay. Put shortly:
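Ki ratio from displacement in CHO membranes, 6–8 concentrations, n=3-6, filtration counting. A1: 1 nM [3H]DPCPX, 50 μg protein, 120 min at 25 °C, nonspecific with 10 μM CHA. A3: 1 nM [3H]MRE3008-F20, 50 μg protein, Tris/10 mM MgCl2 pH 7.4, 120 min at 4 °C, nonspecific with 1 μM MRE3008-F20.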

For test [6], the target named is T5, Adenosine receptor A3 (Homo sapiens) (UniProt P0DMS8).
T5 sequence (whole entry): T2 sequence (P0DMS8 whole entry)
Particulars: CHO, 1 uM.

For test [7], the target named is Adenosine receptors; A2b & A3 (Homo sapiens) (UniProt P29275+P0DMS8). The experiment in a line: Ratio of binding affinity of human A2B receptor to that of human A3 receptor. It is filed as protein assay. Put shortly: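 Ki ratio, n=3-6, 6–8 concentrations. A2B in HEK-293 membranes (20 μg): 40 nM [3H]DPCPX, 50 mM Tris HCl, 10 mM MgCl2, 1 mM EDTA, 0.1 mM benzamidine pH 7.4, 2 IU/mL adenosine deaminase, 60 min at 25 °C, nonspecific with 100 μM NECA. A3 in CHO membranes (50 μg): 1 nM [3H]MRE3008-F20, 120 min at 4 °C.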

For test [8], the target named is T1, Adenosine receptor A2b. The test is described as follows: Displacement of [3H]-DPCPX from Adenosine A2b receptor expressed in […]; range 719-895. The test is classed as cell-based.
The target in test [9] is T2, Adenosine receptor A3. The test is described as follows: Displacement of [3H]MRE3008-F20 from human adenosine A3 receptor expressed in CHO cells; range 33-48. The test is classed as cell-based.
Test [10] deals with T3, Adenosine receptor A2a. The experiment in a line: Displacement of [3H]-SCH- 58261 from human adenosine A2A receptor expressed in CHO cells; range 880-1160. It is filed as cell-based. Put shortly: as §1
The target in test [11] is T5, Adenosine receptor A3 (Homo sapiens). The experiment in a line: Percentage of blockade by 1 uM of the inhibition by 100 nM IB-MECA-inhibited cAMP accumulation in CHO cells expressing human adenosine A3 receptor. It is filed as functional, cell-based. Put shortly:
(§2)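 CHO cells stably expressing human A3 receptor; membranes in 50 mM Tris HCl, 10 mM MgCl2, 1 mM EDTA pH 7.4 with 5 μM GTP, 0.5 mM […] and 2.0 IU/mL adenosine deaminase. Preincubated 10 min at 37 °C, then IB-MECA (100 nM) and/or antagonist with 1 mM ATP and 10 μM forskolin for 10 min. Boiled 2 min. cAMP read by [3H]cAMP competition with adrenal binding protein.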
A general note: Changes in cAMP serve as a functional read-out for many G protein-coupled receptors.

The target of test [12] is T2, Adenosine receptor A3. The experiment in a line: Displacement of [3H]MRE3008-F20 from human adenosine A3 receptor expressed in CHO cells; range 17-36. It is filed as cell-based.
The target of test [13] is T1, Adenosine receptor A2b. The test is described as follows: Displacement of [3H]DPCPX from Adenosine A2b receptor expressed in CHO cells. It is filed as cell-based.
For test [14], the target named is T4, Adenosine receptor A1. The test is described as follows: Displacement of [3H]DPCPX from human adenosine A1 receptor expressed in CHO cells; range 191-339. The test is classed as cell-based.
Test [15] deals with T3, Adenosine receptor A2a. The test is described as follows: Displacement of [3H]-SCH- 58261 from human adenosine A2A receptor expressed in CHO cells; range 1770-2327. The test is classed as cell-based.
Test [16] concerns the target T3, Adenosine receptor A2a. The test is described as follows: Displacement of [3H]-SCH- 58261 from human adenosine A2A receptor expressed in CHO cells; range 150-207. It is filed as cell-based.
Test [17] has as its target T5, Adenosine receptor A3 (Homo sapiens). The experiment in a line: Percent reversal of 100 nM IB-MECA-inhibited cAMP accumulation in CHO cells expressing human adenosine A3 receptor at 1 uM; range 73-110. It is filed as functional, cell-based. Summed up: as §2
For test [18], the target named is T2, Adenosine receptor A3. The test is described as follows: Inhibition of cAMP accumulation in CHO cells expressing human adenosine A3 receptor; range 3.5-7.6. The test is classed as functional, cell-based.
The target of test [19] is T1, Adenosine receptor A2b. The experiment in a line: Displacement of [3H]DPCPX from Adenosine A2b receptor expressed in […]; range 1770-2327. It is filed as cell-based.
Test [20] deals with T2, Adenosine receptor A3. The test is described as follows: Displacement of [3H]MRE3008-F20 from human adenosine A3 receptor expressed in CHO cells; range 0.32-0.74. It is filed as cell-based.
Test [21] concerns the target T4, Adenosine receptor A1. The test is described as follows: Displacement of [3H]-DPCPX from human adenosine A1 receptor expressed in CHO cells; […]. It is filed as cell-based.
Test [22] addresses T3, Adenosine receptor A2a. The test is described as follows: Displacement of [3H]-SCH- 58261 from human adenosine A2A receptor expressed in CHO cells; range 1024-1396. The test is classed as cell-based.
Test [23] concerns the target T2, Adenosine receptor A3. The test is described as follows: biochemical.
Test [24] has as its target T5, Adenosine receptor A3 (Homo sapiens). Particulars: CHO, 1 uM. This is another data set of the same source.
The target of test [25] is T2, Adenosine receptor A3. The test is described as follows: Inhibition of cAMP accumulation in CHO cells expressing human adenosine A3 receptor; range 2.8-8.1. The test is classed as functional, cell-based.
For test [26], the target named is T4, Adenosine receptor A1. The test is described as follows: Displacement of [3H]DPCPX from human adenosine A1 receptor expressed in CHO cells; range 323-378. It is filed as cell-based.
In test [27] the target is T1, Adenosine receptor A2b. The test is described as follows: Displacement of [3H]DPCPX from Adenosine A2b receptor expressed in […]; range 157-268. The test is classed as cell-based.

T3 sequence (P29274 whole entry): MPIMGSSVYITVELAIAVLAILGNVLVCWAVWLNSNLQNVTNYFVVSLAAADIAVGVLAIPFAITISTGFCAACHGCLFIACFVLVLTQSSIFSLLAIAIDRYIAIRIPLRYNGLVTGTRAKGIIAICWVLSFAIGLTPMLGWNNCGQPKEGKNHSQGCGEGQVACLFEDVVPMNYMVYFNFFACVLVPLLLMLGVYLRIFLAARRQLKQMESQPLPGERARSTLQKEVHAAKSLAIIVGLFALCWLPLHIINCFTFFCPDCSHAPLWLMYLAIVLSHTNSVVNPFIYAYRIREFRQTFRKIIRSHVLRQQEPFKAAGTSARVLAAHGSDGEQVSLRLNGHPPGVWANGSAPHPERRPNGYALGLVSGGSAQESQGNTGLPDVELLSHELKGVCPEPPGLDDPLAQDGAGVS

In general, pKi refers to the Ki on a negative log10 scale, so that one unit is a factor of ten. A lower pKi goes with a large Ki. The inhibition is the relative decrease from the control value, in per cent. Consider `COc1ccc(NC(=O)Nc2nc3nn(CCC(C)C)cc3c3nc(-c4ccco4)nn23)cc1`, for which the pKi in test [1] is 7.27; in test [2], 7.52; in test [3], 7.19; in test [4] it was 6.76. Besides, the Ratio in test [5] came to 5.8; in [7], 1.8. In test [6], this compound gave an inhibition of 48%.
For the compound `COc1ccc(NC(=O)Nc2nc3nn(CCCc4ccccc4)cc3c3nc(-c4ccco4)nn23)cc1`, the values for the negative logarithm of the Ki (pKi) in test [8], in test [9] and in [10] were 6.10, 7.40 and 6.00, respectively. Besides, the Ratio was 6.27 in [5] and 20 in test [7]. Also, the inhibition in test [11] was 49%.
`COc1ccc(NC(=O)Nc2nc3nn(CCc4cc(Br)c(Br)cc4Br)cc3c3nc(-c4ccco4)nn23)cc1`: the negative logarithm of the Ki (pKi) in test [12] was 7.60; in test [13] it was below 5.00; in test [14], 6.59; in [15] it was 5.69. The Ratio in [5] was 10.2; in test [7] it was above 400. The same compound returned an inhibition in test [11] of 50%.
As a reminder, the pIC50 is the IC50 on a negative log10 scale, so that one unit is a factor of ten. Turning to `C=CCn1cc2c(nc(NC(=O)Nc3ccc(OC)cc3)n3nc(-c4ccco4)nc23)n1`, the pKi in test [16] was 6.75; in test [19], 5.69; in test [20], 9.32; in test [21] it was 5.82. For the same compound, in test [17], the inhibition turned out to be 90%. In addition, in [18], the pIC50 was 8.29. For the same compound, the Ratio in test [5] amounted to 3190; in test [7], 4230.
As to `Cn1cc2c(nc(NC(=O)Nc3cccc(Cl)c3)n3nc(-c4ccco4)nc23)n1`, the pKi was 5.92 in [22], 9.40 in test [23], 6.46 in test [26] and 6.69 in test [27]. In test [24], this compound came in with an inhibition of 92%. Moreover, the Ratio in test [5] was found to be 875; in test [7], 512. In [25], this compound gave a negative logarithm of the IC50 (pIC50) of 8.32.
